Tested on: SF-295
Test: Cytotoxicity against human SF295 cells
Assay type: functional
Details: read-out: GI50
How it was run: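 Tested in a 60-cell-line human tumor panel screen; the read-out is growth inhibition, reported as GI50 for each cell line.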

SMILES	GI50 [nM]
CC(C)=CCc1c(O)cc(/C=C/c2cc(O)c3c(c2)C[C@@H]2C(C)(C)[C@H](O)CC[C@@]2(C)O3)cc1O [SCHWEINFURTHIN G]	10
COc1cc(/C=C/c2cc(O)c(CC=C(C)C)c(O)c2)cc2c1O[C@]1(C)CC[C@@H](O)C(C)(C)[C@H]1C2 [SCHWEINFURTHIN F]	< 36
